The test system of one assay is A549. As to the kind of experiment: Cytotoxicity against human A549 cells after 44 hrs by MTT assay. The class given is functional, cell-based. The note with it: A549, 44 h. The method in brief:
(§1)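 SF-295 cells cultured in RPMI 1640 and A549 cells in F-12, each with 10% FBS, penicillin–streptomycin, amphotericin B and L-glutamine, at 37 °C in 5% CO2. Cells were grown to 60% confluency, then treated for 44 h. Medium was replaced with medium containing 0.06 mg/mL MTT (phenol red-free RPMI for SF-295) for 4 h. Acid/Triton/isopropanol stop solution was added, plates incubated overnight at 37 °C, OD read at 540 and 650 nm, and EC50 calculated.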

The test system of another assay is SF-295. As to the kind of experiment: Cytotoxicity against human SF295 cells after 44 hrs by MTT assay. Particulars: SF-295, 44 h. The class given is functional, cell-based. The method in brief:
as §1
(Tetrazolium dyes change colour on reduction, which living cells bring about.)

Some results are limits rather than exact numbers.

Consider 9 compounds from ChEMBL document CHEMBL1156920, “Structural analogues of schweinfurthin F: probing the steric, electronic, and hydrophobic properties of the D-ring substructure” (Bioorg Med Chem, 2010).

Consider `COc1cc(CCc2cc(O)c(CCC(C)C)c(O)c2)cc2c1O[C@]1(C)CC[C@@H](O)C(C)(C)[C@H]1C2`, for which the concentration for a half-maximal effect (EC50) (commonly the concentration needed to bring the measured effect to its halfway point) in the assay with A549 was more than 10000 nM; in the assay with SF-295 it was 2800 nM.
Take `COc1cc(CCc2cc(O)c(CC=C(C)C)c(O)c2)cc2c1O[C@]1(C)CC[C@@H](O)C(C)(C)[C@H]1C2`: the EC50 in the assay on A549 was more than 10000 nM; with SF-295, 2900 nM.
As for `COc1cc(/C=C\c2cc(O)c(C/C=C(\C)CCC=C(C)C)c(O)c2)cc2c1O[C@]1(C)CC[C@@H](O)C(C)(C)[C@H]1C2`, the EC50 with A549 and in the assay with SF-295 was more than 10000 nM throughout.
Regarding `COc1cc(/C=C/c2cc(O)c(CCCO)c(O)c2)cc2c1O[C@]1(C)CC[C@@H](O)C(C)(C)[C@H]1C2`, the EC50 was more than 10000 nM in the assay with A549 and 2500 nM in the assay on SF-295.
The matching figures for `COc1cc(/C=C/c2cc(O)c3ccoc3c2)cc2c1O[C@]1(C)CC[C@@H](O)C(C)(C)[C@H]1C2`: more than 10000 nM and 4800 nM.
The corresponding values for `C#CCc1c(O)cc(/C=C/c2cc3c(c(OC)c2)O[C@]2(C)CC[C@@H](O)C(C)(C)[C@H]2C3)cc1O` are more than 10000 nM and 1300 nM.
Regarding `C=CCc1c(O)cc(/C=C/c2cc3c(c(OC)c2)O[C@]2(C)CC[C@@H](O)C(C)(C)[C@H]2C3)cc1O`, the values for the EC50 in the assay on A549 and in the assay with SF-295 were more than 10000 nM and 1700 nM, respectively.
Consider `COc1cc(/C=C/c2cc(O)c3c(c2)OCC3)cc2c1O[C@]1(C)CC[C@@H](O)C(C)(C)[C@H]1C2`, for which the EC50 with A549 is more than 10000 nM; with SF-295, 2900 nM.
For the compound `CCCc1c(O)cc(/C=C/c2cc3c(c(OC)c2)O[C@]2(C)CC[C@@H](O)C(C)(C)[C@H]2C3)cc1O`, the EC50 is more than 10000 nM with A549 and 900 nM in the assay on SF-295.
